# Laboratory results published in ChEMBL document CHEMBL1142431, “Benzodioxoles: novel cannabinoid-1 receptor inverse agonists for the treatment of obesity” (J Med Chem, 2008).
# Tests used:
# [1] = Selectivity for human CB1 receptor over opiate receptor
# [2] = Selectivity for human CB1 receptor over P2X receptor
# [3] = Selectivity for human CB1 receptor over P2Y receptor
# [4] = Selectivity for human CB1 receptor over 5HT receptor
# [5] = Selectivity for human CB1 receptor over TRH receptor
# [6] = Selectivity for human CB1 receptor over SK1 calcium channel
# [7] = Selectivity for human CB1 receptor over 5HTT
# [8] = species: Homo sapiens; assay: Selectivity for human CB1 receptor over human bradykinin B1 receptor
# [9] = species: Homo sapiens; assay: Selectivity for human CB1 receptor over human CB2 receptor
# [10] = species: Homo sapiens; assay: Selectivity for human CB1 receptor over human adenosine A1 receptor
# [11] = species: Homo sapiens; assay: Selectivity for human CB1 receptor over human adenosine A2A receptor
# [12] = species: Homo sapiens; assay: Selectivity for human CB1 receptor over human adrenergic beta2 receptor
# [13] = species: Homo sapiens; assay: Selectivity for human CB1 receptor over human AT1 receptor
# [14] = Selectivity for human CB1 receptor over CRF1 receptor
# [15] = species: Homo sapiens; assay: Selectivity for human CB1 receptor over human ETA receptor
# [16] = Selectivity for human CB1 receptor over AMPA receptor
# [17] = Selectivity for human CB1 receptor over kainate receptor
# [18] = species: Homo sapiens; assay: Selectivity for human CB1 receptor over human NK3 receptor
# [19] = system: Mus musculus; assay: Reversal of CP-55940-induced hypothermia in NMRI mouse assessed as rectal temperature at 30 mg/kg, ip; assay type: functional; conditions: route intraperitoneal, read-out: ID50 (the source's name)
# Outline: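 Mice housed eight per group, eight per dose, habituated at least 2 h. Test compound in 0.3% Tween 80 (10 mL/kg) given 90 min before CP 55940 (0.3 mg/kg iv, same vehicle). Body temperature read 20 min before compound, just before CP 55940, and 20 min after it.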
compound,measurement,setting,value
O=C(c1cc2c(cc1F)O[C@](c1ccc(F)cc1)(c1ccc(Cl)cc1Cl)O2)N1CCOCC1,Selectivity ratio,[1],300
same,Selectivity ratio,[2],300
same,Selectivity ratio,[3],300
same,Selectivity ratio,[4],300
same,Selectivity ratio,[5],300
same,Selectivity ratio,[6],300
same,Selectivity ratio,[7],300
same,Selectivity ratio,[8],300
same,Selectivity ratio,[9],1000
same,Selectivity ratio,[10],300
same,Selectivity ratio,[11],300
same,Selectivity ratio,[12],300
same,Selectivity ratio,[13],300
same,Selectivity ratio,[14],300
same,Selectivity ratio,[15],300
same,Selectivity ratio,[16],300
same,Selectivity ratio,[17],300
same,Selectivity ratio,[18],300
same,ED50,[19],4 mg/kg
